# Data as given in ChEMBL document CHEMBL3046951, “Volatile constituents from the leaves of Callicarpa japonica Thunb. and their antibacterial activities” (2004).
# Key:
# Format in all cases: functional
# Salmonella typhimurium [1] = experiment: Antimicrobial activity against Salmonella enterica subsp. enterica serovar Typhimurium ATCC 14028 assessed as growth inhibition rate at 1470.8 mg/l after 72 hr by spectrophotometry; settings: ATCC 14028, 72 h, read-out: GI
# Outline: (§1)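 Salmonella Typhimurium ATCC 14028 grown in nutrient broth at 30 °C, precultured 24 h, then subcultured 1:100 for 18 h before testing. Single volatile compounds (>95% pure) were added. OD was read every 24 h over 72 h in a Bioscreen C, with 10% Tween 80 as the comparison control.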
# Staphylococcus aureus [2] = experiment: Antimicrobial activity against Staphylococcus aureus ATCC 25923 assessed as growth inhibition rate at 1470.8 mg/l after 72 hr by spectrophotometry; settings: ATCC 25923, 72 h, read-out: GI
# Vibrio parahaemolyticus [3] = experiment: Antimicrobial activity against Vibrio parahaemolyticus ATCC 33844 assessed as growth inhibition rate at 1470.8 mg/l after 72 hr by spectrophotometry; settings: ATCC 33844, 72 h, read-out: GI
# Listeria monocytogenes [4] = experiment: Antimicrobial activity against Listeria monocytogenes ATCC 19111 assessed as growth inhibition rate at 1470.8 mg/l after 72 hr by spectrophotometry; settings: ATCC 19111, 72 h, read-out: GI
# Outline: (§2)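 L. monocytogenes was grown at 30 °C in tryptic soy broth, subcultured for 18 h, and exposed to pure volatile compounds (>95% purity). Growth was followed by Bioscreen C optical density every 24 h for 72 h against a 10% Tween 80 control.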
# Bacillus cereus [5] = experiment: Antimicrobial activity against Bacillus cereus ATCC 11778 assessed as growth inhibition rate at 1470.8 mg/l after 72 hr by spectrophotometry; settings: ATCC 11778, 72 h, read-out: GI
# Outline: (§3)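 Pure volatile compounds (purity >95%; one at 90%) were tested against B. cereus ATCC 11778. The strain was grown at 30 °C in nutrient broth for 24 h, then subcultured for 18 h. Optical density was read in a Bioscreen C every 24 h for 72 h, with 10% Tween 80 as the control.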
# Escherichia coli [6] = experiment: Antimicrobial activity against Escherichia coli O157:H7 ATCC 43894 assessed as growth inhibition rate at 1470.8 mg/l after 72 hr by spectrophotometry; settings: O157:H7 ATCC 43894, 72 h, read-out: GI
# Salmonella typhimurium [7] = experiment: Antimicrobial activity against Salmonella enterica subsp. enterica serovar Typhimurium ATCC 14028 assessed as growth inhibition rate at 3.8 mg/l after 72 hr by spectrophotometry; settings: ATCC 14028, 72 h, read-out: GI; outline: as §1
# Escherichia coli [8] = experiment: Antimicrobial activity against Escherichia coli O157:H7 ATCC 43894 assessed as growth inhibition rate at 3.8 mg/l after 72 hr by spectrophotometry; settings: O157:H7 ATCC 43894, 72 h, read-out: GI
# Staphylococcus aureus [9] = experiment: Antimicrobial activity against Staphylococcus aureus ATCC 25923 assessed as growth inhibition rate at 3.8 mg/l after 72 hr by spectrophotometry; settings: ATCC 25923, 72 h, read-out: GI
# Listeria monocytogenes [10] = experiment: Antimicrobial activity against Listeria monocytogenes ATCC 19111 assessed as growth inhibition rate at 3.8 mg/l after 72 hr by spectrophotometry; settings: ATCC 19111, 72 h, read-out: GI; outline: as §2
# Bacillus cereus [11] = experiment: Antimicrobial activity against Bacillus cereus ATCC 11778 assessed as growth inhibition rate at 3.8 mg/l after 72 hr by spectrophotometry; settings: ATCC 11778, 72 h, read-out: GI; outline: as §3
# Vibrio parahaemolyticus [12] = experiment: Antimicrobial activity against Vibrio parahaemolyticus ATCC 33844 assessed as growth inhibition rate at 3.8 mg/l after 72 hr by spectrophotometry; settings: ATCC 33844, 72 h, read-out: GI
Structure (SMILES),inhibition of growth at 1470.8 µg/mL (Salmonella typhimurium [1]),inhibition of growth at 1470.8 µg/mL (Staphylococcus aureus [2]),inhibition of growth at 1470.8 µg/mL (Vibrio parahaemolyticus [3]),inhibition of growth at 1470.8 µg/mL (Listeria monocytogenes [4]),inhibition of growth at 1470.8 µg/mL (Bacillus cereus [5]),inhibition of growth at 1470.8 µg/mL (Escherichia coli [6]),inhibition of growth at 3.8 µg/mL (Salmonella typhimurium [7]),inhibition of growth at 3.8 µg/mL (Escherichia coli [8]),inhibition of growth at 3.8 µg/mL (Staphylococcus aureus [9]),inhibition of growth at 3.8 µg/mL (Listeria monocytogenes [10]),inhibition of growth at 3.8 µg/mL (Bacillus cereus [11]),inhibition of growth at 3.8 µg/mL (Vibrio parahaemolyticus [12])
C=C1CC/C=C(/C)CC[C@@H]2[C@@H]1CC2(C)C [CARYOPHYLLENE],10.2%,54.7%,26.5%,7.2%,32.1%,12.8%,–,–,–,–,–,–
C=CC(C)(O)CCC=C(C)C (configuration not stated) [LINALOOL],–,–,–,–,–,–,8.2%,2.1%,2.6%,0.6%,8.6%,0%
